# Assay outcomes as filed in PubChem.
# Sampled rows, rich in hits. Any-hit rate of the full collection: about 4.1%.
# KCC2 mod – KCC2 (human) Cl- transport modulation; KCC2 cells, thallium flux FluoZin-2 fluorescence; B-score of Tl+ flux slope (higher = more flux/activation; lower = inhibition) at 10 µM; hit rate 2.2% among 190,000; AID 1456;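 active means thallium flux slope and its plate-corrected score both differing from the plate sample mean at a set confidence after two filtering rounds, in either direction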;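 further: slope of fluorescence scaled to starting intensity during 10 to 20 s after thallium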
# Redox H2O2 prof – compounds producing H2O2 with reducing agent – biochemical, NIH compound library profiling, artefact control for MLSCN library redox annotation, primary screen | DTT-dependent redox cycling H2O2, phenol red/HRP absorbance; 100% = 100 µM peroxide control, 0% = buffer | activation, % at 10 µM | hit rate 0.03% among 200,000;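 active means activation of at least 50% relative to the plate's high and low controls in the primary single-dose screen; inactive means activation below 50%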;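 further: compound incubated with DTT at 0.8 mM final as the reducing agent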
# Autophagy mod – alters autophagy in cells | MEF GFP-LC3 puncta imaging; test concentration mostly 10 µM | calls only at 10 µM (by protocol) | hit rate 0.98% among 190,000 | AID 463193;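 active means percentage of spot-positive cells more than 3 SD above its plate mean, without a fluorescence outlier flag or 80% toxicity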;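 further: spot-positive cell cutoff set from DMSO-treated cells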
# ROMK primary – modulates human ROMK potassium channel activity. hit rate 2% among 130,000. P48048. B-score at 10 µM. Tet-inducible ROMK, thallium flux fluorescence; actives lie on both sides. AID 1918;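 active means signal ratio slope over the read window, or its plate-corrected B-score, at least 3 SD from the plate mean, either direction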;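 further: B-score of the F/F0 ratio slope over 7 to 12 s after thallium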
# Target sequence (P48048 whole entry, looked up): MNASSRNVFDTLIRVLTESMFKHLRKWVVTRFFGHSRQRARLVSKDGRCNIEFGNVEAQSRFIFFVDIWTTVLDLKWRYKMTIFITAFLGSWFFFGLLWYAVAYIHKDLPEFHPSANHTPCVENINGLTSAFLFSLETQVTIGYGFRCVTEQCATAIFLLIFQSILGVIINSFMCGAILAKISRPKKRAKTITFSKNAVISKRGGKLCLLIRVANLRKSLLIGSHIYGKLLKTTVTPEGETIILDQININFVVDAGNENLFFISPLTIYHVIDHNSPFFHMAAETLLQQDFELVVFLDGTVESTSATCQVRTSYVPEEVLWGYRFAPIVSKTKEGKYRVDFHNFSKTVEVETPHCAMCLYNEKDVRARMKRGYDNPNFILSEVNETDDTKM
# Dynein cargo inh – blocks dynein driven cargo transport along microtubules | 3617.4 mouse cells, GR-EGFP nuclear translocation imaging; test concentration mostly 20 µM; stimulated with dexamethasone, 1 µM; stronger effect = lower value | z-score, hits read low | hit rate 0.47% among 220,000 | AID 1381;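 active means plate z-score of nuclear minus cytoplasmic receptor signal below a set negative limit, without overly bright fluorescence or cell loss, cut at about -3.5 in these data, passing the limit was not always enough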;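 further: z-score of nuclear minus cytoplasmic ring GR-EGFP intensity difference per well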
#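 Buffer or medium: tet-free medium with charcoal-stripped serum / Also added: dexamethasone agonist, 1.0 µM final, for 30 min / Timing: induction 48 h, compound 1 h, agonist 30 min / Measured by: high-content fluorescence imaging after fixation / Read-out: nuclear-to-cytoplasmic GR-EGFP distribution per well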
# Numbers without * were called inactive; i = inactive; u = inconclusive; x = not tested or not shown; + = active, no number.
SMILES,KCC2 mod,Redox H2O2 prof,Autophagy mod,ROMK primary,Dynein cargo inh
COc1ccc(C(C)(C)C)cc1NC(=O)Cn1cnnn1,0.608,-3.0,i,-0.487,1.74
CN(Cc1cnn(C)c1)C(=O)c1cc(COc2c(F)cccc2F)on1,x,0.0,i,0.122,-0.997
CCOC(=O)c1cnc2ccccc2c1NCCc1ccc(OC)c(OC)c1,-0.02,1.2,i,-2.04,-0.0765
CCCC1=[N+](CC(=O)c2ccc(Br)cc2)CCn2cccc21,0.228,x,x,x,0.241
CC(C)(C)C(=O)c1sc2nc(-c3cccs3)cc(C(F)(F)F)c2c1N,x,-0.6,+,x,-3.9
COc1ccccc1N1C(=O)CSC1=NC(=O)c1ccccc1,-0.253,x,x,x,-1.64
Cc1cc(C)c2[nH]c(=O)c(CN(Cc3cccs3)C(=S)NCc3ccco3)cc2c1,0.972,3.8,i,0,0.0979
CCOc1cc(/C=N/NC(N)=S)cc(Br)c1OCc1ccccc1C,-0.142,-0.6,+,-0.377,1.67
Fc1cccc2sc(Nc3nnc(-c4ccccc4)o3)nc12,x,-2.4,i,7.04*,-0.29
CCC(=O)N1c2ccc(C)cc2C2=NNC(=S)NC21O (stereo unspecified),5.36*,0.1,i,0.101,0.74
Cc1cc(/C=N/NC(=O)c2ccncc2)c(C)n1-c1cccc(C(F)(F)F)c1,0.626,x,x,x,1.7
CNC(=S)N=Nc1c(O)[nH]c2ccc(C(C)C)cc12,6.59*,-0.1,i,x,0.582
Cc1cc(NC(=O)COC(=O)C(Cc2ccccc2)NC(=O)c2ccco2)no1 (stereo unspecified),-2.23,-3.0,+,x,-0.336
CCc1cc2c(=O)n(CCC(C)C)c(=S)[nH]c2s1,72.7*,-0.7,i,9.73*,-0.626
Nc1ccc(N2CCCCC2)c(Cl)c1,0.335,-0.6,i,0.183,-1.08
COCCCN1CN=C(Nc2nc3ccccc3o2)NC1,0.106,-1.6,i,-0.295,0.434
Cc1c(CN(C)Cc2cn(C)nc2-c2ccccc2F)[nH]c2ccccc12,0.008,0.1,+,-1.07,-0.357
CCC(C)[C@H](NC(=O)N1CCCCCC1)C(=O)OC (stereo partly specified),-0.183,x,x,x,1.53
Cc1onc(-c2ccc(Cl)cc2)c1-c1ccnc(SCC(=O)Nc2ccc(C(C)C)cc2)n1,-0.864,x,x,x,2.37
Cn1c(=O)c(NC2CCCCC2)c2c3c(cccc31)C(=O)c1ccccc1-2,i,0.2,u,x,-6.06
Cc1ccc(-n2nc(CN3CCOCC3)c(-c3ccccc3)c2N)c(C)c1,-0.591,1.0,i,x,-0.686
N#Cc1sc2nc(-c3cccs3)cc(-c3ccccc3)c2c1N,1.07,-6.0,i,x,1.42
Cc1cccc(C(=O)Nc2nnc(COc3ccccc3)s2)c1,-1.25,-0.2,+,-0.407,1.72
CCN1C(=O)/C(=C2\C=Cc3cc(C)ccc3N2CC)OC1=S,-0.934,5.8,+,1.52,-0.963
COc1cc(/C=C(\C#N)c2nc3ccccc3n2C)cc(OC)c1O,-6.92*,-0.3,i,-4.14*,-0.419
SMILES,KCC2 mod,Redox H2O2 prof,Autophagy mod,ROMK primary,Dynein cargo inh
CCCNCC1C(Oc2ccc(Cl)cc2Cl)C(=O)N1c1cccc(C)c1C (stereo unspecified),0.0841,-0.8,+,-0.991,-0.466
CC1(c2ccccc2)CC(C)(C)N2C(=O)/C(=C3\SC(=S)NC3=O)c3cccc1c32 (stereo unspecified),20.2*,-0.1,i,x,0.504
CC(=O)N1CCc2cc(S(=O)(=O)N3c4ccccc4CC3C)ccc21 (stereo unspecified),0.941,0.0,+,0.244,-0.276
CCOC(=O)C1=C(C)N=c2s/c(=C\c3ccc(OC(C)=O)c(OCC)c3)c(=O)n2C1/C=C/c1ccccc1 (stereo unspecified),-0.389,-7.3,+,x,-2.12
CCOC(=O)C1(CCc2ccccc2)CCN(C(=O)C2CCOCC2)CC1,-0.502,12.1,i,0.3,-0.453
CCCCNC(=S)NC(=O)c1ccccc1Br,34.7*,-0.3,i,-0.42,-0.281
C/C(CCC12CC3CC(CC(C3)C1)C2)=N\NC(N)=S,1.98,0.5,+,-0.401,-0.518
CCC(=O)N1c2ccc(S(=O)(=O)CCC(=O)Nc3nccs3)cc2CC1C (stereo unspecified),x,0.0,i,5.65*,-0.419
CCCCOc1ccc(C2CC(=O)N(C)C2=O)cc1 (stereo unspecified),x,0.5,i,-0.443,-0.964
COc1ccc(OC)c(Nc2nc(-c3cccc([N+](=O)[O-])c3)nc3ccccc23)c1,-0.193,2.2,+,x,-0.914
O=C(Nc1ccc(C(F)(F)F)cc1)c1cnc(N2CCN(c3ccccn3)CC2)c2ccccc12,1.39,4.9,i,-0.097,-1.06
CN(Cc1ccccc1)c1ncnc2ccc(Br)cc12,-2.77,3.0,i,-4.68*,-0.426
O=C(O)CC(NC(=O)c1cccc([N+](=O)[O-])c1)c1ccc2c(c1)OCO2 (stereo unspecified),-1.81,-0.2,i,0.63,0.0727
CC(C)n1c(=S)[nH]c2ccccc2c1=O,37.5*,-3.5,i,x,0.293
CCOC(=O)N1CCN(C(=O)NC23CC4CC(CC(C4)C2)C3)CC1,-3.41*,-2.9,i,-0.149,-0.515
Clc1ccccc1-c1nc2nc3ccccc3nc2n1-c1ccc2c(c1)OCO2,-1.67,0.3,i,x,-0.323
Cc1cc(C)n2cc(CSc3ccccn3)nc2n1,0.377,-0.2,+,-0.171,1.24
Fc1cccc(CSc2ccc3nnc(-c4cccnc4)n3n2)c1,2.28,-0.1,i,-0.493,-0.18
Cc1cc(N2CCOCC2)ccc1/C=C1\SC(=O)N(C(C)C)C1=O,1.19,-4.0,i,-1.29,1.18
CCc1ccc(/C=C2/C(=O)N(c3ccccc3)C(=S)N2CC(=O)OC)s1,0.99,1.2,+,x,-1.84
CCCN1C(=O)/C(=C/c2ccc(N3CCOCC3)cc2)NC1=S,-0.596,-0.5,i,-2.58,0.866
O=c1[nH]c2ccccc2nc1C(F)(F)F,-0.0503,x,x,x,-0.733
O=C(CCCN=C1NS(=O)(=O)c2ccccc21)OCc1cc([N+](=O)[O-])cc2c1OCOC2,-0.385,-3.1,+,0.563,0.0473
Cc1nc2c(C)cccc2cc1C(=O)N/N=C/c1cccnc1,-0.0303,0.1,i,0.369,-0.257
CCOC(=O)C1(CCOc2ccccc2)CCN(Cc2ccncc2)CC1,0.237,-0.5,i,x,-0.184
O=C(CCc1nc2ccccc2s1)OCc1ccccc1F,-0.411,0.5,i,x,0.483
O=C(Nc1ccc(S(=O)(=O)Nc2ncccn2)cc1)c1cccc(S(=O)(=O)N2CCCC2)c1,-0.684,x,x,x,-0.575
